From PubChem
Tb hexokinase: T. brucei hexokinase 1 inhibition; recombinant TbHK1, G6PDH-coupled NADH A340; inhibition, % at 10 µM; 220,000 compounds, 0.11% hits;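 active = inhibition of 50% or more in the single-dose primary screen; inactive = inhibition below 50%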
14-3-3 Bad inh: disrupts binding of bovine 14-3-3 zeta to phospho-Bad peptide; inhibition, % at 21.7 µM; AID 781; TR-FRET 14-3-3zeta/Dy647-pBad peptide displacement, 1 h; 220,000 compounds, 0.71% hits;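 active = inhibition above about 70%, limit read from the data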;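 note: 0% = full 14-3-3 plus peptide FRET controls and 100% = background without 14-3-3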
Wee1 stabilizer: blocks degradation of human Wee1 kinase; HeLa Luc-Wee1K328M stability, luciferase luminescence; 100% = proteasome inhibitor MG132 effect; reporter increase, % at 5 µM; 220,000 compounds, 1.2% hits; AID 1321;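 active = activation above the mean of all tested compounds plus 3 SD, set per screening run, cut at about 8.8% in these data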;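 note: cells exposed to compound for 20 h before luminescence read; 0% = DMSO alone and 100% = MG132 at 30 µM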
Target sequence (P30291 whole entry K328M): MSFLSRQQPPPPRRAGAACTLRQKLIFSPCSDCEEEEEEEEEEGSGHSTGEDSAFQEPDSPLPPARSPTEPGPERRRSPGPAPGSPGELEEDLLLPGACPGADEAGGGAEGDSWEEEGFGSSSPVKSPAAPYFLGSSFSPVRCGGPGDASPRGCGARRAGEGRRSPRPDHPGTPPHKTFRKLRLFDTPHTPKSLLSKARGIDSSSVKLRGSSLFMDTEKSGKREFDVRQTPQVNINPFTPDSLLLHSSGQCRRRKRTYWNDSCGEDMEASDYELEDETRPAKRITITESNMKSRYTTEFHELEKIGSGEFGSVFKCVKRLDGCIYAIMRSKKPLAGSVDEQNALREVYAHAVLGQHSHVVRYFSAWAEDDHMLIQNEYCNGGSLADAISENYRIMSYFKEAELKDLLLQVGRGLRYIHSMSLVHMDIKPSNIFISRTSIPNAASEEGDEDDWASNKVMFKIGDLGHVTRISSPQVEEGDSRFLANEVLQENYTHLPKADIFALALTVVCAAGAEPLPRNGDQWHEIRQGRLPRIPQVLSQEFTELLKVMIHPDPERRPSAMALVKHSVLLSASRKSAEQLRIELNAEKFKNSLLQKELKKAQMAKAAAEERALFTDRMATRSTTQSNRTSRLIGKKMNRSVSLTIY
Mdm2 ligase inh: Mdm2 E3 ligase (human) inhibition | AID 1230 | signal enhancement, % at 5 µM | Q00987 | cell-based MDM2 ubiquitination luciferase reporter, 2 h; 0 = plate control, 100 = twice control, blank-subtracted | 210,000 compounds, 0.11% hits;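 active = signal enhancement of 30% or more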;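 note: luminescence tracks abundance of the self-degrading MDM2-luciferase fusion protein; higher signal means inhibition of MDM2 E3 ligase activity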
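Test system: mammalian cells stably expressing self-ubiquitinating, self-degrading MDM2 E3–luciferase fusion; Amount: 2000 cells in each well; Medium: DMEM; Schedule: 4 h settle plus 2 h compound, 37 °C; Technique: SteadyLite luciferase luminescence after 15 min room-temperature reagent incubation; Benchmarks: plate control and blank wells.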
Hck-Nef inh: inhibitors of human Hck kinase activated by Nef | Recombinant Hck-YEEI plus Nef, Z-Lyte FRET kinase assay | inhibition, % at 20 µM | 220,000 compounds, 0.68% hits | AID 463187;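 active = Hck-Nef kinase inhibition above about 50%, limit read from the data; inactive = inhibition below that limit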;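 note: 0% = DMSO with Hck plus Nef and 100% = Hck alone without Nef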
Hck-Nef confirm: Hck-Nef kinase inhibition, confirmation. shares compounds with Hck-Nef inh. Recombinant Hck-YEEI:Nef, Z-Lyte FRET kinase assay. calls only at 10 µM. 1,300 compounds, 28% hits;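 active = average inhibition of at least 50%, with Z-scores no higher than 3 in both the phospho-tyrosine peptide and fluorescence counterscreens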
* marks the source's active call; other numbers are inactive results; i = inactive; nt = no result given; + = active, no number. Most compounds without a hit are left out; they make up all but 2.7% or so of the library.

SMILES | Tb hexokinase | 14-3-3 Bad inh | Wee1 stabilizer | Mdm2 ligase inh | Hck-Nef inh | Hck-Nef confirm
O=C(Nc1ccc2oc(=O)ccc2c1)c1ccc(-c2cccc([N+](=O)[O-])c2)o1 | -2 | 92* | -2 | 1 | 66* | i
Cn1nnnc1NCc1c(F)cccc1Cl | -4 | 10 | 10* | -11 | 0 | nt
Cc1ccccc1C(=O)NC(=S)Nc1ccc2[nH]c(=O)[nH]c2c1 | -11 | -6 | -5 | -19 | 23 | nt
Nc1cc([N+](=O)[O-])ccc1Nc1ccccc1 | -9 | -7 | -3 | -2 | 82* | i
COc1ccc(/C=C(\C#N)C(=O)Nc2ccc3[nH]c(=O)[nH]c3c2)cc1 | -21 | 9 | -2 | nt | 71* | i
CC(O)C(C(=O)OCc1ccc([N+](=O)[O-])cc1)N1C(=O)c2ccccc2C1=O (stereo not given) | 7 | 10 | 0 | -7 | 71* | i
CC(=O)Nc1sc(N/N=C/c2ccc(O)cc2)nc1-c1ccc(C)cc1 | -43 | 8 | 0 | -14 | 69* | i
CC(=O)N1CCCN(Cc2cn(-c3cccc(C)c3)nc2-c2cccc(F)c2)CC1 | -17 | 51 | -4 | 17 | 24 | nt
CC(C)(Oc1ccc(Cl)cc1)C(=O)OCC(=O)Nc1ncc(Cl)cc1Cl | 3 | 88* | -4 | -3 | 0 | nt
O=C(Nc1nn[nH]n1)c1cccc(Oc2ccccc2)c1 | 1 | 11 | -2 | -12 | -8 | nt
O=C(NCCN1CCOCC1)c1ccc2c(c1)N(Cc1ccccc1F)C(=O)c1ccccc1S2 | -7 | -19 | -1 | -9 | 6 | nt
COc1ccc2nc(C)cc(SCC(=O)NNC(=O)COc3ccc(C)cc3)c2c1 | 3 | -1 | 2 | -10 | -1 | nt
N#C/C(=C\c1ccccc1OCc1ccc(C(=O)O)cc1)C(=O)Nc1ccc(O)cc1 | -11 | -4 | -1 | -24 | 69* | i
O=C1N=NC2=C1c1c3ccccc3c(O)n1CC2 | -32 | -7 | 0 | 6 | 8 | nt
Cc1ccc(SCC(=O)NCc2ccco2)cc1 | 1 | -5 | -2 | -10 | 1 | nt
NCCCCCC(=O)N/N=C/c1coc2ccccc2c1=O | -23 | 1 | 3 | 4 | 84* | +
CCc1ccc(-c2nc(SCC(=O)N3CCOCC3)n[nH]2)cc1 | -1 | -10 | -3 | 6 | 8 | nt
Cc1cc(NC(=O)CSc2nnc(-c3cccnc3)n2Cc2ccccc2)no1 | -2 | -5 | 3 | -12 | -7 | nt
c1ccc(-c2oc3ncnc(NCCN4CCOCC4)c3c2-c2ccccc2)cc1 | -19 | 1 | 0 | -12 | 83* | +
CCOc1ccc(S(=O)(=O)NN=C2CCN(C(C)=O)CC2)cc1 | 6 | -2 | -2 | -4 | 2 | nt
O=C(Nc1ccc(Nc2ccncc2)cc1)c1ccc(Nc2ccnc3ccc([N+](=O)[O-])cc23)cc1[N+](=O)[O-] | -68 | 77* | -2 | -8 | -158 | nt
O=C(/C=C/c1ccc(Cl)cc1)Nc1ccc(N2CCCCC2)cc1 | -12 | 4 | -1 | 18 | 1 | nt
Cc1cc2c(s1)c1cnn(CC(=O)NCCc3ccccc3)c(=O)c1n2C | 3 | 28 | 0 | 6 | 76* | i
CC(=O)Nc1sc(N/N=C/c2ccccc2)nc1-c1ccc(C)cc1 | -35 | -11 | -1 | -4 | 69* | i
Cc1ccc(CN2CCN(Cc3cnc(C)s3)CC2CCO)o1 (stereo not given) | -7 | -14 | -1 | 0 | 6 | nt
SMILES | Tb hexokinase | 14-3-3 Bad inh | Wee1 stabilizer | Mdm2 ligase inh | Hck-Nef inh | Hck-Nef confirm
Cc1ccc(NC(=O)CN2C(=O)N/C(=C/c3cc(C)n(-c4ccc(C(=O)O)cc4)c3C)C2=O)cc1 | -11 | 19 | 1 | -7 | 56* | i
O=C1CSC(c2cccnc2)N1c1ccc(Cl)cc1 (stereo not given) | 0 | -15 | -2 | -16 | 1 | nt
COc1ccc(OC)c(/C=C2\SC(=S)N(C(C(=O)O)c3ccccc3)C2=O)c1 (stereo not given) | -15 | 6 | 9.7* | -17 | 23 | nt
N#Cc1cc2c(=O)n3ccccc3nc2n(CC2CCCO2)c1=N (stereo not given) | -9 | nt | 1 | nt | 42 | nt
COc1ccc(/C=C(\NC(=O)c2ccccc2)C(=O)OC[C@@H]2CCC[N+]3(C)CCCCC23)cc1OC (stereo not given in full) | -27 | 1 | 4 | -6 | -8 | nt
COc1ccccc1C(=O)C1CCCN(C(=O)CSc2ccccn2)C1 (stereo not given) | 0 | -7 | 10* | -9 | 1 | nt
Cc1cc(C2=CC(C)(c3cc(C)oc3C)Nc3nc(C(F)(F)F)nn32)c(C)o1 (stereo not given) | -9 | 1 | 0 | -6 | -2 | nt
Nc1ncnc(N2CCc3ccccc32)c1[N+](=O)[O-] | -6 | -3 | 0 | -29 | 20 | nt
CN1/C(=C\C(=O)COC(=O)c2ccc(O)c(O)c2)C(C)(C)c2ccccc21 | -9 | -5 | -1 | -10 | 25 | nt
CC/C=C/C(=O)N1CC2(CC(c3cccc(NC(=O)CC(c4ccccc4)c4ccccc4)c3)=NO2)C[C@@H]1C(N)=O (stereo not given in full) | -26 | -5 | nt | 16 | 53* | i
O=C(Nc1ccc2oc(=O)ccc2c1)c1ccc(-c2ccccc2[N+](=O)[O-])o1 | 0 | 26 | 7 | 19 | -2 | nt
CC1(C)Cc2c(cnn2-c2ccccc2)C(=O)/C1=N\NC(=O)c1ccccc1O | -20 | nt | -2 | -5 | -3 | nt
CCc1noc(C)c1C(=O)Nc1nnc(C2CCCCC2)s1 | -1 | -12 | -2 | -6 | 22 | nt
CCOC(=O)C1=C(N)n2c(s/c(=C\c3cccs3)c2=O)=C(C(=O)OCC)C1c1cccs1 (stereo not given) | -16 | 0 | 4 | -15 | 0 | nt
O=C(CCc1nnc(Cc2c[nH]c3ccccc23)o1)NCC1CC12CCCCC2 (stereo not given) | -10 | -3 | -4 | 5 | 18 | nt
CC1=C(C#N)C(=O)NC(=O)/C1=C\c1ccc(-c2ccc(C)cc2[N+](=O)[O-])o1 | -5 | 48 | 1 | -6 | 100* | +
COC(=O)/C=C1\SC(N)=NC1=O | -19 | -2 | -1 | -20 | 10 | nt
O=C(c1c[nH]c(C(=O)C(Cl)(Cl)Cl)c1)c1ccccc1Br | -3 | 4 | 1 | 0 | 79* | i
CCCCCCc1cc2cc(C(=O)OCC)c(=O)oc2cc1O | -3 | 8 | 9.9* | -14 | + | nt
COc1ccc2[nH]c3c(c2c1)CCn1c-3nc2ccccc2c1=O | -8 | 3 | 13* | 3 | -11 | nt
COc1cc2c(cc1OC)CN(c1nc(-c3cccnc3)nc3ccccc13)CC2 | -15 | 3 | 10* | -9 | 68* | +
CC(=O)Nc1cccc2c1C(=O)N(c1ccc(OC(C)=O)cc1)C2=O | 1 | -3 | -1 | -12 | 22 | nt
